The source of these data is article PMC5350499 (International Journal for Parasitology: Drugs and Drug …, 2017).

For series [1], the system named is P. falciparum Dd2 (chloroquine-resistant). The experiment in a line: SYBR green I-based parasite viability assay, Dd2 strain. Format: cell-based, Plasmodium falciparum. As to conditions: for EC50: Plasmodium falciparum, DD2, 72 h. In outline:
(§1)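 Parasites grown in human A+ erythrocytes in RPMI 1640 (25 mM HEPES pH 7.4, 26 mM NaHCO3, 2% dextrose, hypoxanthine, gentamycin, 0.5% Albumax II), 37 °C, 5% CO2. Compound DMSO dilutions (<0.125% DMSO) at 1% parasitemia, 2% hematocrit; chloroquine baseline. After 72 h: frozen at −80 °C, thawed, lysed with saponin/Triton/EDTA buffer containing 0.01% SYBR Green I, 30 min dark at 37 °C; fluorescence read at 485/530 nm. EC50 from 3 experiments × 3 replicates (±SD).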

Series [2] deals with P. falciparum 3D7 (chloroquine-sensitive). As to the kind of experiment: SYBR green I-based parasite viability assay, 3D7 strain. Format: cell-based. As to conditions: Plasmodium falciparum, 3D7, 72 h. In outline: as §1
In series [3] the test system is HepG2 human hepatocyte cells. The experiment in a line: MTS cytotoxicity assay. To be noted: for EC50: Homo sapiens. Format: cell-based. An outline of the steps:
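HepG2 seeded at 2500 cells/well in 384-well plates with compound dilutions, 48 h at 37 °C, 5% CO2. MTS reagent added for a further 3 h; absorbance read at 490 nm. EC50 from 3 independent experiments, each in triplicate (±SD).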
A general note: Tetrazolium assays rely on reduction of a dye to a coloured formazan, in cell work by metabolically active cells.

Series [4] relates to β-hematin formation. The experiment in a line: β-Hematin formation assay. As to conditions: 100 μM; for %Inhibition of β-hematin formation: average of two separate experiments. Format: biochemical. An outline of the steps:
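Compound added with water, acetone and Nonidet P-40, then hematin-DMSO suspension; incubated 6 h at 37 °C with shaking. β-Hematin measured by pyridine ferrochrome method: 5% v/v final pyridine (from water/20% acetone/HEPES/50% pyridine solution), 10 min under the same conditions, absorbance at 405 nm. Chloroquine and 8-hydroxyquinoline run as references.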

Series [5] has as its system P. falciparum HB3 (chloroquine-sensitive). The experiment in a line: Image-based merozoite egress and invasion assay. Format: cell-based, Plasmodium falciparum. As to conditions: for effect on merozoite egress and invasion: exposed at 42 hpi (schizont stage) for 24 h, 10 μM per method; for parasite phenotype in sample micrographs: 1 μM at 42 hpi for 24 h (Fig. 4 legend). In outline:
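Sorbitol-synchronized HB3 at 1.5% hematocrit and 5% parasitemia, exposed at 42 hpi for 24 h alongside GlcNAc, E-64 and artemisinin references. Stained with WGA-Alexa Fluor 488 and Mitotracker Red CMXRos (1 nM each, 37 °C, 20 min), then fixed in 4% paraformaldehyde with DAPI. Five fields per well imaged at 405/488/635 nm (40× objective) with automated detection of parasitized erythrocytes.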

The nature of series [6]: Aqueous solubility at pH 7.4, UV-visible absorption based method. As to conditions: aqueous solution at pH 7.4, pH 7.4, aqueous buffer. It is filed as physicochemical.
Series [7] is described as follows: Microsomal stability. It is filed as in vitro ADME. As to conditions: mouse, liver microsomes. On the technique in general: Microsomes from liver hold many membrane-bound enzymes, among them those of drug oxidation.
Series [8] relates to P. falciparum Dd2. As to the kind of experiment: Stage specificity, Giemsa-stained thin smears of synchronized cultures. It is filed as cell-based, Plasmodium falciparum.
Series [9] deals with P. falciparum Dd2. The experiment in a line: Stage specificity, YOYO-1 flow cytometry of synchronized cultures. It is filed as cell-based, Plasmodium falciparum. As to conditions: treated at ring stage (6 hpi), 5× EC50; monitored every 12 h. In outline:
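Aliquots taken every 12 h over 48 h. Samples fixed in 0.04% glutaraldehyde/PBS, permeabilized with 0.25% Triton X-100, RNase-treated and stained with YOYO-1. Flow cytometry at 488 nm excitation with a 530/30 filter; DNA content plotted against cell count.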
A general note: In flow cytometry, cells or beads pass a laser one at a time.

In series [10] the test system is P. falciparum. As to the kind of experiment: Parasitemia after treatment at late schizont/segmenter stage. To be noted: 5× EC50, 24 h; compared to control cultures. It is filed as cell-based, Plasmodium falciparum.
Series [11] has as its system P. berghei ANKA. The experiment in a line: Peters' four-day test, murine malaria model. Format: in vivo, Plasmodium berghei in balb/c mice. To be noted: 100 mg/kg twice daily oral.
The subject of series [12] is P. berghei ANKA expressing luciferase. The experiment in a line: Elimination of existing infection, luciferase IVIS imaging. As to conditions: 100 mg/kg once daily oral, started 72 h post-infection; Swiss Webster mice. It is filed as in vivo, Plasmodium berghei in Swiss Webster mice. An outline of the steps:
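Swiss Webster mice infected with 10^4 luciferase-expressing P. berghei ANKA on day 0 and grouped at 72 h (n = 5/group). Oral gavage once daily for 5 days: test compound 100 mg/kg, chloroquine 40 mg/kg, or vehicle (2% methylcellulose, 0.5% Tween80). On day 7, D-luciferin 150 mg/kg injected; signal detected and quantified by IVIS.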

[13] abbreviates: HepG2, 48 h, read-out: HepG2 EC50.

Values after ≈ are worked out from the molar mass of the structure shown. Where two headings read alike, the source gives them in different places. Bounds are passed on as bounds.

On to `CCN(CC)CCCC(C)Nc1ccnc2cc(Cl)ccc12` (stereo not shown) [Chloroquine, reference compound], for which, in [1] (Dd2 versus 3D7), the “EC50 fold higher in Dd2 compared to 3D7” value worked out at 15 fold. For the same compound, the EC50 (in general, the concentration at which the effect is half-maximal) in series [1] (read-out: Dd2 EC50) was 172 nM; in [2] (read-out: 3D7 EC50), 11 ± 2 nM; in [3] (setting [13]) it was greater than 20000 nM. In series [4], the “inhibition of β-hematin formation, in words” value is on record as “complete inhibition”. In [4], the “%Inhibition of β-hematin formation” value was found to be 100 ± 1.78%.

Take `COC(=O)c1ccc(/C=C/c2cc(NCCCN3CCOCC3)c3cc(OC)ccc3n2)cc1` [Compound 16]: the EC50 was 471 ± 80 nM in [1] (read-out: Dd2 EC50), 322 ± 40 nM in [2] (read-out: 3D7 EC50) and 12800 ± 20 nM in [3] (setting [13]).

For `COc1ccc2nc(/C=C/c3ccc(C(F)(F)F)cc3)cc(NCCCN3CCOCC3)c2c1` [Compound 15], the EC50 was 735 ± 60 nM in [1] (read-out: Dd2 EC50), 599 ± 30 nM in series [2] (read-out: 3D7 EC50) and greater than 20000 nM in [3] (setting [13]).

`Oc1cccc2cccnc12` [8-Hydroxyquinoline]: the “%Inhibition of β-hematin formation” value in series [4] is listed as 6 ± 0.42%.

Regarding `COC(=O)c1ccc(/C=C/c2cc(NCCCN(C)C)c3cc(OC)ccc3n2)cc1` [Compound 11], the EC50 in series [1] (read-out: Dd2 EC50) stood at 138 ± 60 nM; in series [2] (read-out: 3D7 EC50) it was 294 ± 60 nM; in [3] (setting [13]), 14900 ± 30 nM.

`COc1ccc2nc(/C=C/c3ccc(C(F)(F)F)cc3)cc(NCCCN(C)C)c2c1` [Compound 10]: the EC50 was 726 ± 40 nM in [1] (read-out: Dd2 EC50), 605 ± 40 nM in series [2] (read-out: 3D7 EC50) and greater than 20000 nM in [3] (setting [13]).

Turning to `CC(C)C[C@H](NC(=O)[C@H]1O[C@@H]1C(=O)O)C(=O)NCCCCN=C(N)N` (relative stereo) [Compound E-64, L-trans-epoxysuccinyl-leucylamido-(4-guanidino)butane], the “effect on merozoite egress and invasion” value in series [5] is “completely blocks egress”.

For `CCN(CC)CCCC(C)Nc1cc(/C=C/c2ccc([N+](=O)[O-])cc2)nc2ccc(OC)cc12` (stereo not shown) [UCF 501, 4-Nitro styrylquinoline (NSQ)], the EC50 is 67 ± 8 nM in series [1] (read-out: EC50 Dd2); 119 ± 3 nM in series [2] (read-out: EC50 3D7); 12920 ± 70 nM in series [3] (HepG2, 48 h, read-out: EC50 HepG2); 12900 nM in series [3] (HepG2, read-out: EC50 in HepG2 cells). The compound also gave a selectivity in series [3] (HepG2 EC50 versus Dd2 EC50) of 192. The solubility – broadly, the dissolved amount per volume that the medium holds – in [6] worked out at 290 µg/mL (≈ 626 µM). Moreover, the fraction remaining (as a rule, what is left of the initial amount, in per cent) at 1 h in series [7] came to 47.8%. Besides, the half-life (as a rule, the time in which the quantity being followed falls by half) in [7] (Microsomal stability t1/2, mouse liver microsomes) was 56.2 min. Further, the “inhibition of β-hematin formation, in words” value in series [4] is “totally inactive”. Further, the “%Inhibition of β-hematin formation” value in series [4] is 0 ± 0.07%. For the same compound, the “ring-infected erythrocytes after exposure at 42 hpi” value in series [8] (5× EC50, compared to untreated controls) is recorded as “scarcely seen”. In series [8] (5× EC50, treated at 42 hpi), the blocking merozoite egress entry was “inactive”. In addition, the “time to phenotypically observable developmental changes” value in series [8] (after treatment, all stages of the intraerythrocytic lifecycle) was no more than 12 h. For the same compound, the “intraerythrocytic maturation by flow cytometry” value in [9] was “maturation is blocked”. In addition, the “parasite phenotype in sample micrographs” value in [5] is given as “accumulation of extracellular merozoites”. Also, the “effect on merozoite egress and invasion” value in [5] was “blocks invasion”. For the same compound, the “culture parasitemia after exposure at 42 hpi” value in [10] is reported as “significant reduction”. In [11] (4 days, Balb/c mice, no infection up to day 30), the “mice cured of malaria infection” value was 4/5. Besides, the “parasitemia in the one animal not cured, day 22” value in [11] (day 22) came out at 0.2%. In addition, the “parasitemia in the one animal not cured, day 27” value in [11] (day 27, euthanized) worked out at 40%. Also, the “luciferase expressing parasite burden, delayed treatment” value in series [12] is given as “almost cleared”.

Regarding `COc1ccc2nc(/C=C/c3ccc([N+](=O)[O-])cc3)cc(NCCCN3CCOCC3)c2c1` [Compound 17], the EC50 in series [1] (read-out: Dd2 EC50) is 123 ± 50 nM; in series [2] (read-out: 3D7 EC50) it was 193 ± 50 nM; in series [3] (setting [13]) it was 15700 ± 70 nM.

In the case of `COc1ccc2nc(/C=C/c3ccccc3)cc(NCCCN3CCOCC3)c2c1` [Compound 13], the half-maximal effective concentration (EC50) came to 303 ± 40 nM in series [1] (read-out: Dd2 EC50), 373 ± 30 nM in series [2] (read-out: 3D7 EC50) and 18000 ± 40 nM in series [3] (setting [13]).

Turning to `COc1ccc2nc(/C=C/c3ccccc3)cc(NCCCN(C)C)c2c1` [Compound 8], the results for the EC50 in [1] (read-out: Dd2 EC50), in [2] (read-out: 3D7 EC50) and in series [3] (setting [13]) were 323 ± 40 nM, 302 ± 10 nM and 19900 ± 40 nM, respectively.

Consider `COc1ccc2nc(/C=C/c3ccc(F)cc3)cc(NCCCN(C)C)c2c1` [Compound 9], for which the EC50 in [1] (read-out: Dd2 EC50) is 137 ± 50 nM; in series [2] (read-out: 3D7 EC50), 299 ± 40 nM; in series [3] (setting [13]), 12600 ± 10 nM.

Regarding `C[C@@H]1CC[C@H]2[C@@H](C)C(=O)O[C@@H]3O[C@@]4(C)CC[C@@H]1[C@]32OO4` [artemisinin, reference compound], the “intraerythrocytic maturation by flow cytometry” value in [9] is reported as “maturation is blocked”. The “effect on merozoite egress and invasion” value in series [5] is “no effect on invasion”. For the same compound, the “culture parasitemia after exposure at 42 hpi” value in series [10] is “does not cause similar marked reduction”.

For the compound `COc1ccc2nc(/C=C/c3ccc(F)cc3)cc(NCCCN3CCOCC3)c2c1` [Compound 14], the EC50 came out at 208 ± 40 nM in series [1] (read-out: Dd2 EC50), 310 ± 20 nM in series [2] (read-out: 3D7 EC50) and 13600 ± 50 nM in series [3] (setting [13]).

On to `CC(=O)N[C@@H]1[C@@H](O)[C@H](O)[C@@H](CO)O[C@H]1O` [N-acetylglucosamine], for which, in series [5], the “parasite phenotype in sample micrographs” value is given as “accumulation of extracellular merozoites”; the “effect on merozoite egress and invasion” value is on record as “blocks invasion”.

As to `COc1ccc2nc(/C=C/c3ccc([N+](=O)[O-])cc3)cc(NCCCN(C)C)c2c1` [Compound 12], the figures for the EC50 in [1] (read-out: Dd2 EC50), in series [2] (read-out: 3D7 EC50) and in series [3] (setting [13]) were 57 ± 30 nM, 197 ± 20 nM and 15300 ± 50 nM, respectively.
